# Assay results gathered from unrelated publications.
# Lines come from different studies, so protocols differ.
# Target: Serine/threonine-protein kinase MARK1 (MARK1, Homo sapiens, UniProt Q9P0L2)
Compound,assay,conditions,remaining binding [%]
O=C(NCCCN1CCOCC1)c1ccc(Nc2nccc(-c3cc4ccccc4s3)n2)cc1,"binding, competition with immobilised ligand",1 µM,66
Cc1cc(NC(=O)c2cccc(S(F)(F)(F)(F)F)c2)cc(-n2ccn3nc(-c4cccnc4)cc23)c1,"cell-free assay, competition with immobilised ligand",1 µM,100
N[C@H]1CCN(c2nccc(-c3cnn4ncccc34)n2)C1,binding,1 µM,100
Cc1cnc(Nc2ccc(C(=O)N3CCC(N4CCCC4)CC3)cc2)nc1-c1cc2ccccc2s1,"binding, competition with immobilised ligand",1 µM,22
Cn1cc(Cl)c2c(Oc3c(F)cc(Nc4cc(Cl)nc(N)n4)cc3F)ccnc21,"cell-free assay, competition with immobilised ligand",0.1 µM,100
CNC(=O)[C@@H]1CC[C@@H](n2c(-c3ccc4cnccc4c3)nc3ccc(C(=O)NCc4cccc(C(N)=O)c4)cc32)C1,"binding, competition with immobilised ligand",1 µM,94
Cc1cnn2ncc(-c3ccnc(N(C)C)n3)c2c1,binding,1 µM,98
C[C@@H](c1ccc(-n2cnc3c(N)ncnc32)cc1)N1CCc2nn(C)c(Cc3ccccc3)c2C1=O,"binding, competition with immobilised ligand",0.1 µM,88
c1cncc(-c2cccc(Nc3nccc(NC4CCCCC4)n3)c2)c1,"binding, competition with immobilised ligand",10 µM,90
COc1cc(-c2cn(C3CCc4c(F)cccc4N(CC(F)(F)F)C3=O)nn2)ccc1-n1cnc(C)c1 (stereo not shown),"cell-free assay, competition with immobilised ligand",1 µM,100
c1cnn2ncc(-c3ccnc(N4CCC45COC5)n3)c2c1,binding,1 µM,91
O=C(c1ccc(Nc2nccc(-c3cc4ccccc4s3)n2)cc1)N1CCC(N2CCCC2)CC1,"binding, competition with immobilised ligand",1 µM,62
CN(c1nccc(-c2cnn3ncccc23)n1)C1CC1,binding,1 µM,83
Nc1ncc2c(n1)-c1c([nH]c3ccc(C#CC4CC4)cc13)CCCC2,"binding, competition with immobilised ligand",1 µM,98
CN(CCCC(F)(F)F)c1nccc(-c2cnn3ncccc23)n1,binding,1 µM,100
CCN1CCN(Cc2ccc(C(=O)Nc3ccc(C)c(Oc4ccc5c(c4)CC(=O)N5)c3)cc2C(F)(F)F)CC1,"binding, competition with immobilised ligand",1 µM,100
Cc1nc(Cc2cccc(C(F)(F)F)c2)sc1-c1ccc(C(N)=O)nc1,"cell-free assay, competition with immobilised ligand",1 µM,90
O=C(NCC1CCOCC1)c1n[nH]cc1NC(=O)c1c(F)cccc1F,"binding, competition with immobilised ligand",1 µM,100
CNCc1ccccc1-c1csc([C@H](C)Nc2nc(C)nc3cc(OC)c(OC)cc23)c1,"cell-free assay, competition with immobilised ligand",1 µM,100
C=CC(=O)N1CCC(C(=O)NCC(=O)N2CCN(c3nc(-c4cnc(N)nc4C(F)F)nc(N4CCOCC4)n3)CC2)CC1,"binding, competition with immobilised ligand",1 µM,100
COc1ccc2cc(OCC3(C(=O)O)CN(C(=O)c4ccc(F)cc4)C3)ccc2c1,"cell-free assay, competition with immobilised ligand",1 µM,100
C[C@H]1CCN(c2nccc(-c3cnn4ncccc34)n2)C1,binding,1 µM,92
